Key:
Assay type in all cases: cell-based, human
p38 MAPK = assay: RPPA proteomics assay of p38 phosphorylation; settings: BBB endothelial (hCMEC/D3) cells exposed to Aβ42
hCMEC/D3 monolayers [1] = assay: F-Aβ42 intracellular accumulation by confocal microscopy; settings: 1 μM SB203580 30 min, then 60 min with 1 μM F-Aβ42
Method in brief: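 Monolayers were grown on collagen-coated 8-well chambered slides, cultured 5−7 days at 37 °C and 5% CO₂, then held in 1% serum medium overnight. They received 1 μM p38 inhibitor for 30 min, then 1 μM FITC-Aβ₄₂ for 60 min. Cells were washed three times with ice-cold PBS, fixed in 4% paraformaldehyde for 20 min at room temperature, and DAPI-stained (300 nM, 10 min). They were then mounted and imaged by confocal SIM super-resolution.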

hCMEC/D3 monolayers [2] = assay: F-Aβ42 cellular uptake by flow cytometry; settings: 1 μM SB203580 30 min, then 60 min with 1 μM F-Aβ42
Method in brief: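 hCMEC/D3 monolayers grown on collagen-coated 6-well plates, seeded at about 25,000 cells/cm², cultured 5−7 days at 37 °C and 5% CO₂ to confluency, then moved to 1% serum medium the day before. Cells were pretreated 30 min with 1 μM p38 inhibitor, then exposed 60 min to 1 μM FITC-Aβ₄₂. Read-out was the median fluorescence intensity of the cell population by flow cytometry, compared by unpaired two-tailed t test.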

Aβ42: unlabeled amyloid-β 42 peptide custom synthesized by AAPPTec
p38 MAPK kinase activation (RPPA) (p38 MAPK): significantly activated

C[S+]([O-])c1ccc(-c2nc(-c3ccncc3)c(-c3ccc(F)cc3)[nH]2)cc1 (stereo not drawn) [SB203580]
fluorescent intensity of F-Aβ42 in the cytoplasm (confocal microscopy) (hCMEC/D3 monolayers [1]): substantial reduction | F-Aβ42 uptake by hCMEC/D3 cells (flow cytometry, MFI) (hCMEC/D3 monolayers [2]): significantly reduced
